Data on 20 sequences can be found in the EternaBench riboswitch data.

In this data set the test system is MS2 coat protein. In words: apparent Kd, MS2 coat protein; higher = weaker binding; RNA-MaP array; FMN 200 µM where present. A digest of the protocol: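 The apparent Kd comes from binding curves fitted cluster by cluster, filtered, and summarised as a median. Those curves followed SNAP-549-labelled MS2 coat protein from 0.7 or 1.5 nM, doubling to 3 µM, on Illumina sequencing-chip clusters where stalled E. coli RNA polymerase had transcribed the designs, without and then with constant ligand. The buffer was 100 mM Tris-HCl pH 7.5, 80 mM KCl, 4 mM MgCl2, BSA, DTT, yeast tRNA and Tween-20, and green signal was normalised to red-channel RNA signal and control-cluster median Fmax.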

Setting [1] is: designed as: OFF switch for flavin mononucleotide, no ligand.
Where [2] appears, read: ligand present: flavin mononucleotide, designed as: OFF switch for flavin mononucleotide.
The mark [3] stands for this setting: designed as: ON switch for flavin mononucleotide, no ligand.
[4] abbreviates: ligand present: flavin mononucleotide, designed as: ON switch for flavin mononucleotide.

As for “AAGCCUCUUGUCAGGAUAUCUGUCGGUCCUCCAAGAGAGAAGGGACAUGAGGAUCACCCAUGUAAGCCCAGGGA”, the apparent Kd – broadly, a dissociation constant that holds for the conditions of the assay – under setting [1] came out at 16.1 nM and the “apparent Kd” value under setting [2] was found to be 27.9 nM.
For “CUUUCGUGAGGAUAUGUGGCUUCGAUCGUGAGAUCGAGAAAACAGAAGGCACAUGAGGAUCACCCAUGUUCCUC” the same measures were 41 nM and 515 nM.
The corresponding values for “ACAUCACAUGAGGAUCACCCAUGUCAGGAUAUCGACUGAACAGCUUCGGCUGUUCAGUCGAGAAGGGACAAUUA” are 66.5 nM and 131 nM.
Turning to “AUUUAAAUGUCAGGAUAUGUUAGUUUAUACAUAGUAGAAGGGAUAAUUAUACUCAUGUACAUGAGGAUCACCCAUGUUAAAUCA”, the “apparent Kd” value came to 212 nM under setting [3] and 98.5 nM under setting [4].
Regarding “GAUUCGGGAGGAUAUACAUGAGGAUCACCCAUGUGUUUUUUAUGUGUUAUGUUAUCAUGUAGAAGGUUUGGGUC”, the “apparent Kd” value is, setting by setting: under setting [1], 151 nM; under setting [2], 195 nM.
Turning to “UUGAUAAAUUAGAAGGCGUGAUAAAAUACAAUAAACAUGAGGAUCACCCAUGUGUACCCAUGUUAUGAGGAUAUAGACAUUUAU”, the “apparent Kd” value is, setting by setting: under setting [3], 365 nM; under setting [4], 245 nM.
On to “AUUUUUUAUGUAGGAUAUGCUUGUGGUAAGAUAGCAGAAGGACAUGAGGAUCACCCAUGUUAAUGAUAGAGAUUUUAGGUUGGU”, for which the “apparent Kd” value under setting [1] turned out to be 42.6 nM and the “apparent Kd” value under setting [2] stood at 69.2 nM.
For “UGAGCUUGUGUGAGGAUAUGAGUUCGGAAAUGAGCUUAGAAGGCACAUGAGGAUCACCCAUGUAAGCGAGUUCG” the same measures were 72.2 nM and 74.7 nM.
For “UUAUUAUAUGUAGGAUAUGCAUAUUAUUAUUAUGCAGAAGGACAUGAGGAUCACCCAUGUAUGUUGUUAUUAUAUAUUAUAUAU” the same measures were 25.2 nM and 34.5 nM.
“GAUCUGACAGGAUAUACAUGAGGAUCACCCAUGUGCGAGCUAGCGAAAGCUAGCUUAGGUAGAAGGGUCAGAUC”: the “apparent Kd” value by setting is: under setting [1], 12.2 nM; under setting [2], 18.1 nM.
Take “GCAUGGUAUGAGAAGGCAUAUUUAAUCUAACAUCAUGUUUACAUGAGGAUCACCCAUGUUACCAAUGAGGAUAUCAUACCGUGC”: the “apparent Kd” value amounted to 9.67 nM under setting [1] and 9.8 nM under setting [2].
On to “AGAGGUCGCACAGGAUAUCAUACAUGAGGAUCACCCAUGUCAGAAAACAAAUGAGAAGGGUGCGCAUUAAUUGCUUGUGAAGAA”, for which the “apparent Kd” value was determined as 15.1 nM under setting [3] and 5.12 nM under setting [4].
As to “UUGUUGUAUGUAGGAUAUGCAUAUUAUUAUUAUGCAGAAGGACAUGAGGAUCACCCAUGUAUGUUAUUAUUAUAUGUUAUAUGU”, the “apparent Kd” value under setting [1] came out at 33.6 nM and the “apparent Kd” value under setting [2] came to 42.6 nM.
For the sequence “CGGAUGUCAGGAUAUACGAACAUGUCGCCAGAUGUCAUGGUACAUGAGGAUCACCCAUGUAGAAGGGAGGUGGU”, the “apparent Kd” value runs as follows: under setting [1], 160 nM; under setting [2], 331 nM.
For “UAUUGAUAAUAUUUUAACAUGAGGAUCACCCAUGUCGCUAGACAGGAUAUAUUUUAUUUGUUUAAGUAGAAGGGUCGCAGAUUU”, the “apparent Kd” value came out at 150 nM under setting [3] and 130 nM under setting [4].
Turning to “UUAUAAAGUGUGAGGAUAUGCUGGUCCUUGGAUCAGCAGAAGGCACAUGAGGAUCACCCAUGUAAUAUAUUUUU”, the “apparent Kd” value runs as follows: under setting [1], 89.8 nM; under setting [2], 309 nM.
The corresponding values for “GUAAACCGGUGAGGAUAUUUAUAAUAGAGCUUUAUGAUAUACAUGAGGAUCACCCAUGUUACUUUAAAGAAGGCAUCGGAAAUG” are 21.4 nM and 17.2 nM.
Turning to “UUUUUGUCAGGAUAUGCGUAGUAGAACAAUAGUACUACUACGUAGAAGGGACAUGAGGAUCACCCAUGUUCCUC”, the “apparent Kd” value came out at 14.4 nM under setting [1] and 20.5 nM under setting [2].
With “UUACUCAUGUAAGGAUAUGCAGCCGCUUCGGCUGCAGAAGGUACUAUAAUACAUGAGGAUCACCCAUGUCUUUUUAAUUUAGAC”, the “apparent Kd” value by setting is: under setting [3], 82.7 nM; under setting [4], 36.5 nM.
As to “GUGGUCAGACAUGAGGAUCACCCAUGUGGAAUAAAUAAGGAGAAGGAUAUGCAAUAUAGGAUAUAGUAGAAGGUCUGGUUGGUG”, the “apparent Kd” value runs as follows: under setting [3], 83.5 nM; under setting [4], 97.2 nM.
